Assay results as given in ChEMBL document CHEMBL4689842, “EUbOPEN Chemogenomics Library wave 1” (2021).
“And” between values parts separate entries of the source, which are not always exact repeats. Identical values can stand only once.

Experiments:
Type in all cases: toxicity, cell-based
Fibroblast [1] = assay: Multiplex assay against human fibroblast; details: 10 µM, compound concentration 10 uM
Summary of the method: (§1)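 Live cells carried four stains from seeding: Hoechst33342, BioTracker Green Microtubule Cytoskeleton Dye, MitoTracker Red and Annexin V Alexa Fluor 680. They were imaged on a CQ1 microscope at 37°C and 5% CO2 after compound addition. Using CellPathfinder machine-learning gating, cells were split into Hoechst high-intensity objects or normal cells, normal cells into healthy, pyknosed or fragmented nuclei, and pyknosed cells into mitotic or apoptotic; tubulin, mitochondrial-mass and membrane-permeability phenotypes are per cents of healthy-nucleus cells.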

HEK-293T [2] = assay: Multiplex assay against HEK293T; details: human, 10 µM, compound concentration 10 uM; summary of the method: as §1
U2OS [3] = assay: Incucyte cell viability with U2OS; details: human, 10 µM, compound concentration 10 uM; further: filed as whole numbers so only -1 and 0 and 1 occur
HEK-293T [4] = assay: Incucyte cell viability with HEK293T; details: human, 10 µM, compound concentration 10 uM; further: filed as whole numbers so only -1 and 0 and 1 occur
U2OS [5] = assay: Multiplex assay against U2OS; details: human, 10 µM, compound concentration 10 uM; summary of the method: as §1
Fibroblast [6] = assay: Incucyte cell viability with human fibroblast; details: 10 µM, compound concentration 10 uM; further: filed as whole numbers so only -1 and 0 and 1 occur
[7] = 6 h, replicate number 1, timepoint 6 hours
[8] = 12 h, replicate number 1, timepoint 12 hours
[9] = 18 h, replicate number 1, timepoint 18 hours
[10] = 24 h, replicate number 1, timepoint 24 hours

## COc1cc(C)c(Sc2cnc(NC(=O)c3ccc(CNC(C)C(C)(C)C)cc3)s2)cc1C(=O)N1CCN(C(C)=O)CC1 (stereo not drawn)
Fibroblast [1]; 12 h, replicate 1
  Population Apoptotic (%): 67% and 75%
  Population Fragmented Nuclei (%): 22% and 35%
  Population Healthy Nuclei (%): 60% and 50%
  Population Hoechst High Intensity Objects (%): 12%
  Population Membrane Permeable-Phenotype (%): 6%
  Population Mitotic Cells (%): 32% and 25%
  Population Normal (%): 87%
  Population Pyknosed Nuclei (%): 14%
  Population Tubulin-Different-Phenotype (%): 4% and 12%
  Total Cell Count: 276 and 186
Fibroblast [1]; 12 h, replicate 2
  Population Apoptotic (%): 50% and 40%
  Population Fragmented Nuclei (%): 46% and 56%
  Population Healthy Nuclei (%): 38% and 33%
  Population Hoechst High Intensity Objects (%): 29% and 43%
  Population Membrane Permeable-Phenotype (%): 10% and 11%
  Population Mitochondria Different-Phenotype (%): 10% and 27%
  Population Mitotic Cells (%): 50% and 60%
  Population Normal (%): 70% and 56%
  Population Pyknosed Nuclei (%): 16% and 9%
  Total Cell Count: 71 and 94
Fibroblast [1]; 24 h, replicate 1
  Population Apoptotic (%): 57% and 91%
  Population Fragmented Nuclei (%): 18% and 31%
  Population Healthy Nuclei (%): 69% and 53%
  Population Hoechst High Intensity Objects (%): 17% and 13%
  Population Membrane Permeable-Phenotype (%): 9% and 6%
  Population Normal (%): 82% and 86%
  Population Pyknosed Nuclei (%): 14%
  Total Cell Count: 264 and 192
Fibroblast [1]; 24 h, replicate 2
  Population Apoptotic (%): 33% and 66%
  Population Fragmented Nuclei (%): 46% and 54%
  Population Healthy Nuclei (%): 42% and 33%
  Population Hoechst High Intensity Objects (%): 23% and 42%
  Population Membrane Permeable-Phenotype (%): 8% and 22%
  Population Mitotic Cells (%): 66% and 33%
  Population Normal (%): 76% and 57%
  Population Pyknosed Nuclei (%): 11%
  Total Cell Count: 71 and 92
HEK-293T [2]; 12 h, replicate 1
  Population Apoptotic (%): 22% and 18%
  Population Fragmented Nuclei (%): 20% and 17%
  Population Healthy Nuclei (%): 47% and 68%
  Population Hoechst High Intensity Objects (%): 19% and 8%
  Population Membrane Permeable-Phenotype (%): 6% and 3%
  Population Mitotic Cells (%): 77% and 81%
  Population Normal (%): 80% and 91%
  Population Pyknosed Nuclei (%): 31% and 13%
  Total Cell Count: 653 and 686
HEK-293T [2]; 12 h, replicate 2
  Population Fragmented Nuclei (%): 4% and 5%
  Population Healthy Nuclei (%): 86% and 89%
  Population Hoechst High Intensity Objects (%): 3% and 2%
  Population Membrane Permeable-Phenotype (%): 1%
  Population Mitochondria Different-Phenotype (%): 22% and 9%
  Population Mitotic Cells (%): 85% and 95%
  Population Normal (%): 96% and 97%
  Population Pyknosed Nuclei (%): 9% and 4%
  Total Cell Count: 1194 and 1652
HEK-293T [2]; 24 h, replicate 1
  Population Apoptotic (%): 28% and 21%
  Population Fragmented Nuclei (%): 19% and 13%
  Population Healthy Nuclei (%): 65% and 78%
  Population Hoechst High Intensity Objects (%): 14% and 6%
  Population Membrane Permeable-Phenotype (%): 10% and 6%
  Population Mitotic Cells (%): 71% and 78%
  Population Normal (%): 85% and 93%
  Population Pyknosed Nuclei (%): 14% and 7%
  Total Cell Count: 664 and 754
HEK-293T [2]; 24 h, replicate 2
  Population Apoptotic (%): 7% and 4%
  Population Fragmented Nuclei (%): 15% and 22%
  Population Healthy Nuclei (%): 81% and 74%
  Population Hoechst High Intensity Objects (%): 3%
  Population Membrane Permeable-Phenotype (%): 8% and 5%
  Population Mitochondria Different-Phenotype (%): 5% and 2%
  Population Mitotic Cells (%): 92% and 95%
  Population Normal (%): 96%
  Population Pyknosed Nuclei (%): 3% and 2%
  Total Cell Count: 2038 and 2847
U2OS [3]; 0 h, replicate number 1, timepoint 0 hours
  Growth Rate: 0
U2OS [3]; [7]
  Growth Rate: 0
U2OS [3]; [8]
  Growth Rate: 0
U2OS [3]; [9]
  Growth Rate: 0
U2OS [3]; [10]
  Growth Rate: 0
HEK-293T [4]; [7]
  Growth Rate: 0
HEK-293T [4]; [8]
  Growth Rate: 0
HEK-293T [4]; [9]
  Growth Rate: 0
HEK-293T [4]; [10]
  Growth Rate: 0
U2OS [5]; 12 h, replicate 1
  Population Apoptotic (%): 33% and 44%
  Population Fragmented Nuclei (%): 6% and 2%
  Population Healthy Nuclei (%): 84%
  Population Hoechst High Intensity Objects (%): 3% and 4%
  Population Mitochondria Different-Phenotype (%): 12% and 33%
  Population Mitotic Cells (%): 66% and 55%
  Population Normal (%): 96% and 95%
  Population Pyknosed Nuclei (%): 8% and 6%
  Population Tubulin-Different-Phenotype (%): 32%
  Total Cell Count: 180 and 143
U2OS [5]; 12 h, replicate 2
  Population Apoptotic (%): 0%
  Population Fragmented Nuclei (%): 5%
  Population Healthy Nuclei (%): 90% and 89%
  Population Hoechst High Intensity Objects (%): 12% and 8%
  Population Mitochondria Different-Phenotype (%): 16% and 15%
  Population Mitotic Cells (%): 100%
  Population Normal (%): 87% and 91%
  Population Pyknosed Nuclei (%): 3% and 4%
  Population Tubulin-Different-Phenotype (%): 24% and 19%
  Total Cell Count: 98 and 130
U2OS [5]; 24 h, replicate 1
  Population Apoptotic (%): 78% and 28%
  Population Fragmented Nuclei (%): 2% and 4%
  Population Healthy Nuclei (%): 90% and 92%
  Population Hoechst High Intensity Objects (%): 1%
  Population Membrane Permeable-Phenotype (%): 7%
  Population Mitochondria Different-Phenotype (%): 14% and 24%
  Population Normal (%): 98%
  Population Pyknosed Nuclei (%): 6% and 3%
  Population Tubulin-Different-Phenotype (%): 18% and 34%
  Total Cell Count: 222 and 212
U2OS [5]; 24 h, replicate 2
  Population Apoptotic (%): 18% and 40%
  Population Fragmented Nuclei (%): 3% and 7%
  Population Healthy Nuclei (%): 80% and 89%
  Population Hoechst High Intensity Objects (%): 10% and 7%
  Population Membrane Permeable-Phenotype (%): 15% and 5%
  Population Mitochondria Different-Phenotype (%): 25% and 33%
  Population Mitotic Cells (%): 81% and 60%
  Population Normal (%): 89% and 92%
  Population Pyknosed Nuclei (%): 16%
  Population Tubulin-Different-Phenotype (%): 15% and 28%
  Total Cell Count: 108 and 162
Fibroblast [6]; [7]
  Growth Rate: 0
Fibroblast [6]; [8]
  Growth Rate: 0
Fibroblast [6]; [9]
  Growth Rate: 0
Fibroblast [6]; [10]
  Growth Rate: 0
